High-throughput results from PubChem.
Rows were chosen to be rich in hits. Some 9.2% of all compounds tested hit in one or more screens of this group.
L major viab: inhibitors of Leishmania major promastigote growth. Leishmania major promastigotes, resazurin fluorescence viability. inhibition, % at 10 µM. 200,000 compounds, 9% hits; in the data active = inhibition above about 50%;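 note: promastigotes grown with compound for 44 hours at 28 °C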
Autophagy mod: modulators of autophagy; MEF GFP-LC3 puncta imaging; test concentration mostly 10 µM; calls only at 10 µM (by protocol); 190,000 compounds, 0.98% hits;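 active = percentage of spot-positive cells more than 3 SD above its plate mean, without a fluorescence outlier flag or 80% toxicity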
bCat KO growth: beta-catenin-lacking colon tumor cell growth suppression | HCT116 beta-catenin knockout viability, CellTiter-Glo, 60 h; active compounds read low | viability, % at 10 µM | 140,000 compounds, 1.5% hits | AID 818;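 active = viability at or under a set limit, the compound median less 4 SD, cut at about 6% in these data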
HCT116 PTEN-null: growth suppressors of cells with PTEN tumor suppressor deletion | HCT116 PTEN-null viability, CellTiter-Glo, 60 h; active compounds read low | viability, % at 10 µM | 140,000 compounds, 1.2% hits;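 active = viability at or below a set limit, 4 SD under the median of all tested compounds, cut at about 3.7% in these data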;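 note: PTEN knockout HCT116 line with beta catenin targeted HCT116 as companion control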
Dynein cargo inh: blocks dynein driven cargo transport along microtubules; AID 1381; 220,000 compounds, 0.47% hits; z-score, hits read low; 3617.4 mouse cells, GR-EGFP nuclear translocation imaging; test concentration mostly 20 µM; stimulated with dexamethasone, 1 µM; active compounds read low;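 active = plate z-score of nuclear minus cytoplasmic receptor signal below a set negative limit, without overly bright fluorescence or cell loss, cut at about -3.5 in these data, passing the limit was not always enough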;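 note: z-score of nuclear minus cytoplasmic ring GR-EGFP intensity difference per well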
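Buffer or medium: tet-free medium with charcoal-stripped serum / Also added: dexamethasone agonist, 1.0 µM final, for 30 min / Timing: induction 48 h, compound 1 h, agonist 30 min / Measured by: high-content fluorescence imaging after fixation / Read-out: nuclear-to-cytoplasmic GR-EGFP distribution per well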
Numbers stand for hits; 0 = inactive; - = no result shown; + = active, no number.

SMILES | L major viab | Autophagy mod | bCat KO growth | HCT116 PTEN-null | Dynein cargo inh
COc1cccc(-c2cc(C(=O)NCc3cccs3)no2)c1 | - | - | - | - | 0
CCOC(=O)C1CCN(C(c2cc3ccc(C)cc3[nH]c2=O)c2nnnn2C2CCCCC2)CC1 (stereo not given) | 88 | 0 | 0 | 0 | 0
COc1ccccc1CNC(=O)CSc1ccc(-c2ccncc2)nn1 | 94.1 | 0 | - | - | 0
Clc1ccc(OCCOCCN2CCCCC2)c(Br)c1 | 100 | 0 | 0 | 0 | 0
CC(C)Oc1ccc(C(=O)CCN2CCCCC2)cc1 | 90.0 | 0 | 0 | 0 | 0
Cc1cccn2c(=O)c(C=NCCO)c(NCc3ccco3)nc12 | 0 | 0 | 0 | 0 | 0
Cc1ccc(S(=O)(=O)N(CC(=O)N2CCC(C)CC2)c2ccccc2)cc1 | 0 | 0 | - | - | 0
CC(C)n1c(Nn2cnnc2)nc2ccccc21 | 0 | 0 | 0 | 0 | 0
Cn1c(=O)c(C(=O)CN2CCN(S(=O)(=O)c3ccccc3)CC2)c(N)n(Cc2ccccc2)c1=O | 71.3 | 0 | 0 | 0 | 0
Cc1nn(Cc2ccc(F)cc2)c(C)c1NC(=O)c1cnn2c1NC(c1cccs1)CC2C(F)(F)F (stereo not given) | 0 | 0 | 0 | 0 | 0
O=C(NCCNc1ccc([N+](=O)[O-])cc1)c1cccc(Br)c1 | 0 | 0 | 0 | 0 | 0
O=c1[nH]c(SCc2nc3ccccc3n2Cc2ccccc2)nc2ccccc12 | 0 | 0 | 2.1 | 2.7 | 0
COc1cc(/C=N/NC(=O)C(=O)NCc2ccco2)cc(Cl)c1O | - | - | - | - | 0
CC(C)(C)OC(=O)N1CCN(C(=O)[C@H](Cc2ccc(O)cc2)n2cc(CCO)nn2)CC1 | 0 | 0 | - | - | 0
CCOCCn1c(=NC(=O)c2cc(Cl)sc2Cl)sc2cc(S(N)(=O)=O)ccc21 | 0 | 0 | 4.9 | 0 | 0
O=C(CCl)Nc1ccc(Oc2cnc3ccccc3n2)cc1 | 66 | 0 | 0 | 0 | 0
Cc1cccc(NC(=S)N/N=C/c2cccc([N+](=O)[O-])c2)c1 | 0 | 0 | 0 | 0 | 0
Cc1cc(=O)oc2cc(OCC(=O)N3CCOCC3)ccc12 | 0 | 0 | 0 | 0 | 0
CC(=O)c1cccc(OCC(=O)c2cc(C)n(-c3cc(C)on3)c2C)c1 | 0 | 0 | 0 | 0 | 0
CCCCNC(C(=O)Nc1cccc(S(=O)(=O)N2CCOCC2)c1)c1ccccc1 (stereo not given) | 0 | 0 | - | - | 0
CC[N+](C)(CC)CC(=O)OCC1C(C)C=C(C)CC1C (stereo not given) | - | - | - | - | 0
NCCCCCC(=O)Nc1ccncc1 | - | - | - | - | 0
COc1cccc2[nH]c3c(N4CCCC(C)C4)ncnc3c12 (stereo not given) | 99 | 0 | 0 | 0 | 0
COc1ccc(Nc2nc(-c3ccc(OC)cc3)cs2)cc1 | 0 | 0 | - | - | 0
CC(=O)C1=C(O)C(=O)N(CCc2c[nH]c3ccccc23)C1c1ccc(O)cc1 (stereo not given) | 0 | 0 | 0 | 0 | 0
SMILES | L major viab | Autophagy mod | bCat KO growth | HCT116 PTEN-null | Dynein cargo inh
O=C(Nc1ccc(S(=O)(=O)N2CCCCC2)cc1)c1ccc(CN2CCc3ccccc3C2)cc1 | 99 | 0 | 0 | 0 | 0
Fc1ccc(C(c2nnnn2C2CCCC2)N2CCc3ccccc32)cc1 (stereo not given) | 0 | 0 | 0 | 0 | 0
Cc1cc(NCCCn2ccnc2)n2nc(C)c(-c3ccccc3)c2n1 | 0 | 0 | 0 | 0 | 0
C=C(C)CNC(=S)NNC(=O)CCn1c2ccc(Cl)cc2c2cc(Cl)ccc21 | 0 | 0 | 2.7 | 3.5 | 0
CCN1CCCC1CN(Cc1cc2c(C)cc(C)cc2[nH]c1=O)C(=O)NC1CCCCC1 (stereo not given) | 59 | 0 | 0 | 0 | 0
O=C(N/N=C\c1c(O)ccc2ccccc12)c1ccc(Cn2cccn2)o1 | 98.5 | 0 | 5.6 | 0 | 0
Cc1cccc(C)c1Nc1nnc(SCC(=O)NC(=O)c2cccn2C)s1 | 0 | 0 | 0 | 0 | 0
CCN(CC)C(=O)C(=O)c1cccn1-c1cccc(OC)c1C#N | 0 | 0 | - | - | 0
COc1ccc(C(=O)NC(Cc2ccccc2)c2ccc3c(c2)OCCCO3)cc1 (stereo not given) | 0 | 0 | 0 | 0 | 0
Cc1cc(C(=O)COC(=O)CC2Sc3ccccc3NC2=O)c(C)n1-c1ccc2c(c1)OCO2 (stereo not given) | 54.9 | 0 | 0 | 0 | 0
CC(=O)Nc1ccc(N(C(=O)Cc2c[nH]c3ccccc23)C(C(=O)NC2CCCCC2)c2ccco2)cc1 (stereo not given) | 60 | 0 | 0 | 0 | 0
NC(=O)c1ccsc1NC(=O)c1ccc(S(=O)(=O)N2CCCc3ccccc32)cc1 | 99.5 | 0 | 0 | 0 | 0
O=C(Nc1nc(-c2ccccc2)cs1)c1ccc(Br)o1 | 0 | 0 | 0 | 0 | 0
CCCNC(=O)c1nnsc1Sc1ccc(Cl)cc1 | 0 | 0 | - | - | 0
CN1CCN(c2ncnc3c2c(-c2ccccc2)cn3-c2ccc(F)cc2)CC1 | 58 | 0 | - | - | 0
Cc1ccc(N=Cc2cc(Cc3ccccc3Cl)cc([N+](=O)[O-])c2O)c(O)c1 | 73 | 0 | - | - | 0
COc1cccc(CNC(=O)CSc2ccc(-c3ccncc3)nn2)c1 | 88.9 | 0 | - | - | 0
Cc1ccc2nc(/C(C#N)=C\c3ccc(Oc4ccc([N+](=O)[O-])cn4)cc3)[nH]c2c1 | 98.6 | 0 | 0 | 0 | 0
NC(=O)NNc1ncc(C(F)(F)F)cc1Cl | 0 | 0 | - | - | 0
CCc1ccc(NC(=S)N2CCCC(C(F)(F)F)C2)cc1 (stereo not given) | 96 | 0 | - | - | 0
O=C(c1cccc(Oc2c(Cl)cccc2[N+](=O)[O-])c1)N1CCCCC1 | 0 | 0 | - | - | 0
Cc1cccc(NC(=O)c2ccccc2-c2ccccc2)c1 | 0 | 0 | - | - | 0
CSC1=NC(C)N2C(SC)=NC(C)N12 (stereo not given) | - | - | - | - | 0
COc1cc(CNCCc2ccccc2)ccc1OCC(=O)NC(C)(C)C | 99 | 0 | 0 | 0 | 0
COc1ccc(S(=O)(=O)Nc2ccc3cn[nH]c3c2)cc1C | 0 | 0 | - | - | 0
SMILES | L major viab | Autophagy mod | bCat KO growth | HCT116 PTEN-null | Dynein cargo inh
Cc1ccc(S(=O)(=O)CCSC(=N)N)cc1 | 0 | 0 | - | - | 0
CCOc1ccc(CN2CCN(C3CCSCC3)CC2CCO)cc1 (stereo not given) | 73.2 | 0 | - | - | 0
CCOC(=O)c1[nH]c2cc(OC)c(OC)cc2c1NC(=O)CN(C)C1CCCCC1 | 60.6 | 0 | 0 | 0 | 0
NC(=S)n1[nH]c(-c2ccc([N+](=O)[O-])cc2)c(N=Nc2ccccc2[N+](=O)[O-])c1=O | 0 | 0 | - | - | 0
COc1ccc(CN(C(=O)c2ccc(-c3ccccc3)[nH]2)C(C(=O)NC(C)(C)C)c2ccncc2)cc1 (stereo not given) | 93.4 | 0 | - | - | 0
O=C1C(Nc2ccccc2)=C/C(=N/S(=O)(=O)c2cccs2)c2ccccc21 | 101 | 0 | 2.0 | 1.7 | 0
CC(Sc1ccc(Cl)cc1)C(=O)Nc1ccc2c(c1)OCO2 (stereo not given) | 0 | 0 | 0 | 0 | 0
Cc1ccc(NC(=O)C(Nc2cccc(C)c2)c2ccccc2)cc1 (stereo not given) | 59 | 0 | 0 | 0 | 0
O=C(O)c1[nH]nc2c1COc1ccccc1-2 | 0 | 0 | 0 | 0 | 0
Cc1nc2ccc(NC(=O)C3CCN(S(=O)(=O)c4cccs4)CC3)cc2s1 | 65 | 0 | 0 | 0 | 0
CCOC(=O)c1c(NC(=O)c2ccc(N3C(=O)[C@@H]4[C@H](C3=O)[C@H]3C=C[C@@H]4C3)cc2)sc2c1CC(C)CC2 (stereo not given in full) | 0 | 0 | 0 | 0 | 0
